Data reported in ChEMBL document CHEMBL4145560, “Conformationally Constrained Cinnolinone Nucleoside Analogues as Siderophore Biosynthesis Inhibitors for Tuberculosis” (ACS Med Chem Lett, 2018).
pKi: −log10 of the molar value. Active and inactive are the calls of the source. No cut-off for these calls is given here.

Tests used:
[1] = system: Mycobacterium tuberculosis; assay: Antimycobacterial activity against Mycobacterium tuberculosis H37Rv in glycerol alanine salts medium without ferric ammonium citrate at pH 6.6 after 10 to 14 days in presence of 12.5 uM salicylate by broth microdilution method; type: functional
Method in brief: (§1)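 MIC against M. tuberculosis in iron-deficient GAST medium supplemented with salicylate at 0, 0.2, 0.78, 3.1 or 12.5 μM. Salicylate was added to the growth medium to test antagonism of whole-cell activity.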

[2] = AUC (0 to 8 hrs) in Sprague-Dawley rat at 2.5 mg/kg, iv administered as single dose via bolus injection by LC-MS/MS method; type: ADME, organism-based; set-up: time < 8 hr, dose 2.5 mg/kg, route intravenous; settings: in vivo
Method in brief: (§2)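 Female Sprague–Dawley rats (n = 3), single i.v. dose 2.5 mg/kg. Plasma concentrations at several time points by LC–MS/MS. AUC taken over 0–8 h. Clearance, volume of distribution and half-life derived from the i.v. curve, with elimination monoexponential. Reported as mean ± SD.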

[3] = Clearance in Sprague-Dawley rat at 2.5 mg/kg, iv administered as single dose via bolus injection by LC-MS/MS method; type: ADME, organism-based; settings: in vivo; method in brief: as §2
[4] = Oral bioavailability in Sprague-Dawley rat at 25 mg/kg administered as single dose via gavage by LC-MS/MS method; type: ADME, organism-based; settings: in vivo
Method in brief: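 Oral bioavailability (F) in female Sprague–Dawley rats (n = 3), calculated by comparing AUC0–8h after a single 25 mg/kg p.o. dose with AUC0–8h after a 2.5 mg/kg i.v. dose. Plasma levels measured by LC–MS/MS.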

[5] = Volume of distribution at steady state in Sprague-Dawley rat at 2.5 mg/kg, iv administered as single dose via bolus injection by LC-MS/MS method; type: ADME, organism-based; settings: in vivo, read-out: Vdss; method in brief: as §2
[6] = AUC (0 to 8 hrs) in Sprague-Dawley rat at 25 mg/kg, po administered as single dose via gavage by LC-MS/MS method; type: ADME, organism-based; set-up: time < 8 hr, dose 25 mg/kg, route oral; settings: in vivo
Method in brief: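 Female Sprague–Dawley rats (n = 3), single oral dose 25 mg/kg. Plasma levels at time points measured by LC–MS/MS. AUC over 0–8 h, reported as mean ± SD.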

[7] = system: Mycobacterium tuberculosis; assay: Antimycobacterial activity against wild type Mycobacterium tuberculosis in iron-free GAST medium at 0.04 to 10 uM after 8 days by two fold serial dilution method; type: functional, organism-based
[8] = Elimination half life in Sprague-Dawley rat at 2.5 mg/kg, iv administered as single dose via bolus injection by LC-MS/MS method; type: ADME, organism-based; settings: in vivo, read-out: beta t1/2; method in brief: as §2
[9] = biological target: T1, Salicyl-AMP ligase / salicyl-S-ArCP synthetase (Mycobacterium tuberculosis, UniProt P71716); assay: Inhibition of Mycobacterium tuberculosis recombinant salicylate ligase MbtA expressed in Escherichia coli using salicylic acid as substrate after 20 mins by [32P]PPi-ATP exchange based scintillation counting analysis; settings: read-out: Ki(app)
T1 sequence (P71716 whole entry): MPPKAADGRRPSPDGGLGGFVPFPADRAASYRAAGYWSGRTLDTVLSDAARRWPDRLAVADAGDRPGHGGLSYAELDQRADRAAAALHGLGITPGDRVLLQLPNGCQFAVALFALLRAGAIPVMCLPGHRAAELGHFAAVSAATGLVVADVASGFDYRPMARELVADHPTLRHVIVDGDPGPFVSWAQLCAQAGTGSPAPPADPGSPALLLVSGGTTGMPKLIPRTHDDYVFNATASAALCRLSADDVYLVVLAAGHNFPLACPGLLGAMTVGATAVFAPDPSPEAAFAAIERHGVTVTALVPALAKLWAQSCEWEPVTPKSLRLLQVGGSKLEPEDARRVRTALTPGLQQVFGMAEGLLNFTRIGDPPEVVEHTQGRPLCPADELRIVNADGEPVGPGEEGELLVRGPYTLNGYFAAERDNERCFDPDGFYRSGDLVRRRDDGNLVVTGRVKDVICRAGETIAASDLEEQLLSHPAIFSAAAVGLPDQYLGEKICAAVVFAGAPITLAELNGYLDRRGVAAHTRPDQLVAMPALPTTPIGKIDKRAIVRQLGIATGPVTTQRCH
Method in brief: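 Recombinant MbtA (7 nM) in a [32P]PPi-ATP exchange assay under initial-velocity conditions at pH 8.0. Substrates were 10 mM ATP, 250 μM salicylic acid and 1 mM PPi. Concentration–response data were fitted to the Morrison tight-binding equation to give apparent Ki.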

[10] = Cytotoxicity against human HepG2 cells assessed as reduction in cell viability; type: cell-based
Method in brief: (§3)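 Viability of mammalian Vero and HepG2 cell lines tested up to a highest concentration of 200 μM.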

[11] = Cytotoxicity against African green monkey Vero cells assessed as reduction in cell viability; type: cell-based; settings: chlorocebus sabaeus; method in brief: as §3
[12] = system: Mycobacterium tuberculosis; assay: Antimycobacterial activity against Mycobacterium tuberculosis H37Rv in glycerol alanine salts medium without ferric ammonium citrate at pH 6.6 after 10 to 14 days by broth microdilution method; type: functional
Method in brief: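 M. tuberculosis H37Rv grown in glycerol-alanine-salts medium at pH 6.6, with no ferric ammonium citrate or other added iron. MIC taken as the concentration inhibiting 99% of growth.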

[13] = system: Mycobacterium tuberculosis; assay: Antimycobacterial activity against Mycobacterium tuberculosis H37Rv in glycerol alanine salts medium without ferric ammonium citrate at pH 6.6 after 10 to 14 days in presence of 0.2 to 3.1 uM salicylate by broth microdilution method; type: functional, organism-based; method in brief: as §1
[14] = biological target: T2, Salicyl-AMP ligase / salicyl-S-ArCP synthetase (Mycobacterium tuberculosis) (UniProt P71716); assay: Inhibition of salicylate ligase MbtA in Mycobacterium tuberculosis H37Rv in iron-free GAST medium assessed as reduction in water-soluble carboxymycobactin production at pH 7.4 at 5 times MIC after 27 to 70 hrs by LC-MS/MS method relative to control
T2 sequence (whole entry): T1 sequence (P71716 whole entry)
Method in brief: (§4)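 M. tuberculosis grown in iron-deficient GAST medium from an initial OD650 of 0.2, with or without inhibitor at 5 × MIC, for 27 and 70 h. Mycobactin-T (cell-wall associated) and carboxymycobactin (secreted plus cell-wall associated) quantified by LC–MS/MS in MRM mode against synthetic standards. Values normalized to cell density.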

[15] = biological target: T2, Salicyl-AMP ligase / salicyl-S-ArCP synthetase (Mycobacterium tuberculosis); assay: Inhibition of salicylate ligase MbtA in Mycobacterium tuberculosis H37Rv in iron-free GAST medium assessed as reduction in cell-wall associated lipophilic mycobactin-T production at pH 7.4 at 5 times MIC after 70 hrs by LC-MS/MS method relative to control; method in brief: as §4
[16] = biological target: T2, Salicyl-AMP ligase / salicyl-S-ArCP synthetase (Mycobacterium tuberculosis); assay: Inhibition of salicylate ligase MbtA in Mycobacterium tuberculosis H37Rv in iron-free GAST medium assessed as reduction in cell-wall associated lipophilic mycobactin-T production at pH 7.4 at 5 times MIC after 27 hrs by LC-MS/MS method relative to control; method in brief: as §4

## Nc1ncnc2c1ncn2[C@@H]1O[C@H](COS(=O)(=O)NC(=O)c2ccccc2O)[C@@H](O)[C@H]1O
[1]
  MIC: ≥ 50 µM
[2]
  AUC(0-t) at 8 h: 8650 ng·h/mL
[3]
  clearance: 4.9 mL/min/kg
[4]
  bioavailability: < 1%
[5]
  Vd: 0.079 L/kg
[6]
  AUC(0-t) at 8 h: 1100 ng·h/mL
[7]
  Activity: Active
[8]
  half-life: 11 min

## Nc1ncnc2c1ncn2[C@@H]1O[C@H](CNS(=O)(=O)c2c[nH]c3ccccc3c2=O)[C@@H](O)[C@H]1O
[9]
  pKi: 6.92
[10]
  CC50: > 200 µM
[11]
  CC50: > 200 µM
[12]
  MIC99: > 50 µM

## Nc1ncnc2c1ncn2[C@@H]1O[C@H](CNS(=O)(=O)c2n[nH]c3ccc(F)cc3c2=O)[C@@H](O)[C@H]1O
[1]
  MIC: ≥ 50 µM
[13]
  Activity: inactive
[9]
  pKi: 7.68
[10]
  CC50: > 200 µM
[11]
  CC50: > 200 µM
[12]
  MIC99: 4.7 µM

## Nc1ncnc2c1ncn2[C@@H]1O[C@H](CNS(=O)(=O)c2noc3ccccc3c2=O)[C@@H](O)[C@H]1O
[9]
  pKi: < 4.30
[10]
  CC50: > 200 µM
[11]
  CC50: > 200 µM
[12]
  MIC99: > 50 µM

## Nc1ncnc2c1ncn2[C@@H]1O[C@H](CNS(=O)(=O)c2n[nH]c3ccccc3c2=O)[C@@H](O)[C@H]1O
[1]
  MIC: ≥ 50 µM
[13]
  Activity: inactive
[9]
  pKi: 7.84
[10]
  CC50: > 200 µM
[11]
  CC50: > 200 µM
[12]
  MIC99: 4.7 µM

## Nc1ncnc2c1ncn2[C@@H]1O[C@H](CNS(=O)(=O)c2n[nH]c3cc(F)c(F)cc3c2=O)[C@@H](O)[C@H]1O
[1]
  MIC: ≥ 50 µM
[13]
  Activity: inactive
[9]
  pKi: 7.85
[10]
  CC50: > 200 µM
[11]
  CC50: > 200 µM
[12]
  MIC99: 3.1 µM

## CCN(CC)CC.Nc1ncnc2c1ncn2[C@@H]1O[C@H](CNS(=O)(=O)c2n[nH]c3cc(F)ccc3c2=O)[C@@H](O)[C@H]1O
[14]
  fold change (FC): 1.5
[1]
  MIC: ≥ 50 µM
[2]
  AUC(0-t) at 8 h: 4630 ng·h/mL
[3]
  clearance: 8.9 mL/min/kg
[4]
  bioavailability: 2.1%
[13]
  Activity: inactive
[5]
  Vd: 0.57 L/kg
[9]
  pKi: 7.94
[10]
  CC50: > 200 µM
[6]
  AUC(0-t) at 8 h: 967 ng·h/mL
[15]
  fold change (FC): 5
[8]
  half-life: 40 min
[11]
  CC50: > 200 µM
[12]
  MIC99: 2.3 µM
[16]
  fold change (FC): > 2
